Data as given in ChEMBL document CHEMBL4145605, “Evodialones A and B: Polyprenylated Acylcyclopentanone Racemates with a 3-Ethyl-1,1-diisopentyl-4-methylcyclopentane Skeleton from Evodia lepta” (2018).
Values after ≈ are worked out from the molar mass of the structure shown.

What was measured:
Format in all cases: functional
Nakaseomyces glabratus = experiment: Antifungal activity against Candida glabrata ATCC 2001 measured after 48 hrs by turbidimetric method; settings: CBS 138, 48 h
Summary of the method: (§1)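 In vitro panel of four Gram-positive bacteria, three Gram-negative bacteria and six fungal strains. Activity is reported as MIC in μM. Culture and assay protocols follow an earlier method, with details in the Supporting Information.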

Bacillus subtilis = experiment: Antibacterial activity against Bacillus subtilis ATCC 21332 measured after 16 hrs by turbidimetric method; settings: ATCC 21332, 16 h; summary of the method: as §1
Klebsiella pneumoniae = experiment: Antibacterial activity against Klebsiella pneumoniae ATCC 700603 measured after 16 hrs by turbidimetric method; settings: Klebsiella pneumoniae, 700603, 16 h; summary of the method: as §1
Candida parapsilosis = experiment: Antifungal activity against Candida parapsilosis ATCC 22019 measured after 48 hrs by turbidimetric method; settings: Lodderomyces parapsilosis, ATCC 22019, 48 h; summary of the method: as §1
Clavispora lusitaniae = experiment: Antifungal activity against Candida lusitaniae ATCC 34449 measured after 48 hrs by turbidimetric method; settings: ATCC 34449, 48 h; summary of the method: as §1
Pichia kudriavzevii = experiment: Antifungal activity against Candida krusei ATCC 6258 measured after 48 hrs by turbidimetric method; settings: ATCC 6258, 48 h; summary of the method: as §1
Candida albicans = experiment: Antifungal activity against Candida albicans ATCC 60193 measured after 48 hrs by turbidimetric method; settings: ATCC 60193, 48 h; summary of the method: as §1
[1] = tested on: Meyerozyma guilliermondii; experiment: Antifungal activity against Candida guilliermondii ATCC 6260 measured after 48 hrs by turbidimetric method; settings: ATCC 6260, 48 h; summary of the method: as §1
Staphylococcus aureus = experiment: Antibacterial activity against Staphylococcus aureus ATCC 25923 measured after 16 hrs by turbidimetric method; settings: ATCC 25923, 16 h; summary of the method: as §1
Enterococcus faecalis = experiment: Antibacterial activity against Enterococcus faecalis ATCC 29212 measured after 16 hrs by turbidimetric method; settings: ATCC 29212, 16 h; summary of the method: as §1
[2] = tested on: Staphylococcus epidermidis; experiment: Antibacterial activity against Staphylococcus epidermidis ATCC 12228 measured after 16 hrs by turbidimetric method; settings: ATCC 12228, 16 h; summary of the method: as §1
Enterobacter cloacae = experiment: Antibacterial activity against Enterobacter cloacae ATCC 700323 measured after 16 hrs by turbidimetric method; settings: ATCC 700323, 16 h; summary of the method: as §1
Escherichia coli = experiment: Antibacterial activity against Escherichia coli ATCC 25922 measured after 16 hrs by turbidimetric method; settings: ATCC 25922, 16 h; summary of the method: as §1

Compound	MIC (Nakaseomyces glabratus) [µM]	MIC (Bacillus subtilis) [µM]	MIC (Klebsiella pneumoniae) [µM]	MIC (Candida parapsilosis) [µM]	MIC (Clavispora lusitaniae) [µM]	MIC (Pichia kudriavzevii) [µM]	MIC (Candida albicans) [µM]	MIC [1] [µM]	MIC (Staphylococcus aureus) [µM]	MIC (Enterococcus faecalis) [µM]	MIC [2] [µM]	MIC (Enterobacter cloacae) [µM]	MIC (Escherichia coli) [µM]
COC(=O)[C@]1(O)C(=O)[C@]2(CC=C(C)C)C[C@@H](O)C(C)(C)OC2=C1C(C)=O	34.2 (≈ 12.5 µg/mL)	> 200	> 200	17.1 (≈ 6.27 µg/mL)	68.3 (≈ 25 µg/mL)	137 (≈ 50.1 µg/mL)	137 (≈ 50.1 µg/mL)	68.3 (≈ 25 µg/mL)	> 200	> 200	> 200	> 200	> 200
COC(=O)[C@@]1(O)C(=O)[C@@]2(CC=C(C)C)C[C@@H](O)C(C)(C)OC2=C1C(C)=O	> 200	> 200	> 200	> 200	> 200	> 200	> 200	> 200	> 200	> 200	> 200	> 200	> 200
COC(=O)[C@@]1(O)C(=O)[C@@]2(CC=C(C)C)C[C@H](O)C(C)(C)OC2=C1C(C)=O	34.2 (≈ 12.5 µg/mL)	> 200	> 200	17.1 (≈ 6.27 µg/mL)	68.3 (≈ 25 µg/mL)	137 (≈ 50.1 µg/mL)	137 (≈ 50.1 µg/mL)	34.2 (≈ 12.5 µg/mL)	> 200	> 200	> 200	> 200	> 200
C[C@@H]1[C@H](O)[C@@H](C)/C=C/C=C/C=C/C=C/C=C/C=C/C=C/[C@H](O[C@@H]2O[C@H](C)[C@@H](O)[C@H](N)[C@@H]2O)C[C@@H]2O[C@](O)(C[C@@H](O)C[C@@H](O)[C@H](O)CC[C@@H](O)C[C@@H](O)CC(=O)O[C@H]1C)C[C@H](O)[C@H]2C(=O)O [AMPHOTERICIN B]	< 0.5			< 0.5	8.7 (≈ 8.04 µg/mL)	< 0.5	< 0.5	< 0.5					
